Assay results pooled from the literature.
Target: Insulin-like growth factor 1 receptor (IGF1R, Homo sapiens, UniProt P08069)

SMILES	assay	setting	remaining binding [%]
CSc1cccnc1N1CCN(Cc2nc3ccccc3[nH]2)CC1	cell-free assay, competition with immobilised ligand	1 µM	100
O=C(c1ccc(Nc2ncc(Cl)c(-c3ccc(Cl)s3)n2)cc1)N1CCC(N2CCCC2)CC1	binding, competition with immobilised ligand	1 µM	19
COc1cnc(Nc2cccc(S(N)(=O)=O)c2)nc1N1CCN(c2ccccc2)C(=O)C1	binding, competition with immobilised ligand	1 µM	100
O=C(O)c1cc(-c2ccc(C3CCNCC3)cc2)c2ccc(-c3ccc(C(F)(F)F)cc3)cc2c1	cell-free assay, competition with immobilised ligand	1 µM	95
CN(CCCC(F)(F)F)c1nccc(-c2cnn3ncccc23)n1	binding	1 µM	100
CN(c1ccnc(CNc2nc(Nc3ccc4c(c3)CC(=O)N4)ncc2C(F)(F)F)n1)S(C)(=O)=O	cell-free assay, competition with immobilised ligand	1 µM	100
FC(F)(F)Oc1cccc(-c2cnc3ccc(-c4ccncc4)nn23)c1	cell-free assay, competition with immobilised ligand	5 µM	86
NS(=O)(=O)c1cc(NC(=O)Cc2ccccc2)ccc1Oc1cccc(Cl)c1	cell-free assay, competition with immobilised ligand	1 µM	100
N[C@H]1CCN(c2nccc(-c3cnn4ncccc34)n2)C1	binding	1 µM	81
O=C(NCC1CCOCC1)c1n[nH]cc1NC(=O)c1c(F)cccc1F	binding, competition with immobilised ligand	1 µM	96
CC(=O)c1c(NS(C)(=O)=O)c2cc(-c3ccc(Cl)cc3)c(-c3ccc(Cl)cc3Cl)nc2n(C)c1=O	cell-free assay, competition with immobilised ligand	1 µM	100
Cc1cnc(Nc2ccc(C(=O)N3CCC(N4CCCC4)CC3)cc2)nc1-c1cc2ccccc2s1	binding, competition with immobilised ligand	1 µM	45
Nc1ncc2c(n1)-c1c([nH]c3ccc(C#CC4CC4)cc13)CCCC2	binding, competition with immobilised ligand	1 µM	100
C[C@@H]1CN(c2ccc3ncc(-c4ccc5[nH]nc(C6CC6)c5c4)n3n2)C[C@H](C)O1	binding, competition with immobilised ligand	50 nM	99
CN1CCN(c2cnc3c(C4CCN(C(=O)c5ccc(OC(F)(F)F)cc5N)CC4)ncnc3c2)CC1	cell-free assay, competition with immobilised ligand	1 µM	100
CN(C)c1ncc(F)c(-c2cnn3ncccc23)n1	binding	1 µM	100
N#Cc1ccccc1CSc1nnc2c(n1)[nH]c1ccccc12	binding, competition with immobilised ligand	10 µM	91
Cc1cnn2ncc(-c3ccnc(N(C)C)n3)c2c1	binding	1 µM	100
CC(C)CC(=O)N1CCc2nc(-c3ccc(Br)cc3)nc(N(C)Cc3ccccc3)c2C1	cell-free assay, competition with immobilised ligand	0.1 µM	83
F[C@@H]1CCN(c2nccc(-c3cnn4ncccc34)n2)C1	binding	1 µM	89
O=C(c1ccc(Nc2ncc(Cl)c(-c3cc4ccccc4s3)n2)cc1)N1CCC(N2CCCC2)CC1	binding, competition with immobilised ligand	1 µM	40
CN(C)c1nccc(-c2cnc3ncccn23)n1	binding	1 µM	89
CCN1CCN(Cc2ccc(C(=O)Nc3ccc(C)c(Oc4ccc5c(c4)CC(=O)N5)c3)cc2C(F)(F)F)CC1	binding, competition with immobilised ligand	1 µM	100
C[C@H]1CCN(c2nccc(-c3cnn4ncccc34)n2)C1	binding	1 µM	90
CNC(=O)[C@@H]1CC[C@@H](n2c(-c3ccc4cnccc4c3)nc3ccc(C(=O)NCc4cccc(C(N)=O)c4)cc32)C1	binding, competition with immobilised ligand	1 µM	100
